From ChEMBL document CHEMBL1128448, “Synthesis and antifungal activity of new azole derivatives containing an N-acylmorpholine ring” (1995)
≈ marks a conversion by molar mass, not a printed value.

Assays:
Aspergillus flavus = test: In vitro evaluation of minimum inhibitory concentration against Aspergillus flavus 19; type: functional; conditions: Aspergillus flavus; read-out: MIC
Method in brief: (§1)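 Stocks are 800 μg/mL in 50% ethanol. Each plate gets 10 μL of inoculum at 10^5 cfu/mL. Incubation at 25 °C, 48 h for yeasts and 120 h for dermatophytes and molds. Organisms are ATCC strains or clinical isolates.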

Rattus norvegicus [1] = test: In vivo evaluation of antifungal activity against vaginal candidosis in rat at dose 0.1 mg/kg on 10th day; type: functional
Method in brief: (§2)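 Groups of 10 female Wistar rats given estradiol 25 mg/kg sc on day -5, then vaginally inoculated with C. albicans on day 0. Infection is confirmed by culture of day-3 swabs. Compound is dosed orally once daily on days 3–5; controls get vehicle. Cure is scored by culture of vaginal swabs taken on days 10 and 15.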

Cryptococcus neoformans = test: Evaluation of In vitro antifungal activity against Cryptococcus neoformans 74 by broth macro dilution method; type: functional
Method in brief: (§3)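 Yeast MIC and MFC by broth macrodilution per NCCLS M27-P in RPMI-1640 buffered with 0.165 M MOPS. Fluconazole in sterile water, other drugs in DMSO. C. parapsilosis ATCC 22019 is the reference strain in each run. MIC is the lowest concentration with turbidity ≤ the 80% inhibition standard. For MFC, 0.04 mL from clear tubes is plated on Sabouraud agar; MFC is the lowest concentration giving ≤1 colony.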

Trichophyton rubrum = test: In vitro evaluation of minimum inhibitory concentration against Trichophyton rubrum 90; type: functional; method in brief: as §1
Candida albicans [2] = test: Evaluation of In vitro antifungal activity against Candida albicans 2.01 by broth macro dilution method; type: functional; method in brief: as §3
Candida albicans [3] = test: Evaluation of In vitro antifungal activity against Candida albicans 76 by broth macro dilution method; type: functional; method in brief: as §3
Pichia kudriavzevii [4] = test: Evaluation of In vitro antifungal activity against Candida krusei C64 by broth macro dilution method; type: functional; method in brief: as §3
Mus musculus = test: In vivo evaluation of % survival rate after peroral administration on 7th day at dose 0.5 mg/kg; type: functional; conditions: route oral
Mus sp. [5] = test: In vivo evaluation of % survival rate after peroral administration on 9th day at dose 0.5 mg/kg; type: functional; conditions: Mus sp., po
Rattus norvegicus [6] = test: In vivo evaluation of antifungal activity against vaginal candidosis in rat at dose 0.1 mg/kg on 15th day; type: functional; method in brief: as §2
Nannizzia gypsea = test: In vitro evaluation of minimum inhibitory concentration against Microsporum gypseum 22; type: functional; method in brief: as §1
Candida parapsilosis [7] = test: Evaluation of In vitro antifungal activity against Candida parapsilosis C74 by broth macro dilution method; type: functional; conditions: Lodderomyces parapsilosis; method in brief: as §3
Pichia kudriavzevii [8] = test: Evaluation of In vitro antifungal activity against Candida krusei 70 by broth macro dilution method; type: functional; method in brief: as §3
Rattus norvegicus [9] = test: In vivo evaluation of antifungal activity against vaginal candidosis in rat at dose 0.25 mg/kg on 10th day; type: functional
Method in brief: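 Groups of 10 female Wistar rats given estradiol 25 mg/kg sc on day -5, infected intravaginally with C. albicans by sterile swab on day 0; infection confirmed on day 3 by swab culture (TSB, then Sabouraud agar). Oral dosing once daily on days 3, 4, 5; vehicle controls. Vaginal swabs cultured on days 10 and 15; read-out % cured (culture-negative).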

Kluyveromyces marxianus = test: In vitro evaluation of minimum inhibitory concentration against Candida pseudotropicalis 13; type: functional; conditions: Kluyveromyces marxianus; read-out: MIC; method in brief: as §1
Mus sp. [10] = test: In vivo evaluation of % survival rate after peroral administration on 5th day at dose 1 mg/kg; type: functional; conditions: Mus sp., po
Candida albicans [11] = test: Evaluation of In vitro antifungal activity against Candida albicans 31 by broth macro dilution method; type: functional; method in brief: as §3
Candida tropicalis [12] = test: Evaluation of In vitro antifungal activity against Candida tropicalis 50 by broth macro dilution method; type: functional; method in brief: as §3
Candida parapsilosis [13] = test: Evaluation of In vitro antifungal activity against Candida parapsilosis 2.07 by broth macro dilution method; type: functional; conditions: Lodderomyces parapsilosis; method in brief: as §3
Candida tropicalis [14] = test: Evaluation of In vitro antifungal activity against Candida tropicalis 2.11 by broth macro dilution method; type: functional; method in brief: as §3
Candida albicans [15] = test: In vivo evaluation of minimum inhibitory concentration against Candida albicans 60; type: functional; conditions: Candida albicans; read-out: MIC
Method in brief: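 Broth macrodilution MIC following NCCLS M27-P, in RPMI-1640 buffered with 0.165 M MOPS. Fluconazole was dissolved in water and other drugs in DMSO. C. parapsilosis ATCC 22019 served as the reference strain in every run. MIC was the lowest concentration giving turbidity at or below the 80% inhibition standard.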

Trichophyton benhamiae = test: In vitro evaluation of minimum inhibitory concentration against Trichophyton mentagrophytes 23; type: functional, Arthroderma benhamiae; conditions: Trichophyton benhamiae; read-out: MIC; method in brief: as §1
Candida albicans [16] = test: Evaluation of In vitro antifungal activity against Candida albicans C56 by broth macro dilution method; type: functional; method in brief: as §3
Candida parapsilosis [17] = test: Evaluation of In vitro antifungal activity against Candida parapsilosis C292 by broth macro dilution method; type: functional; conditions: Lodderomyces parapsilosis; method in brief: as §3
Microsporum canis = test: In vitro evaluation of minimum inhibitory concentration against Microsporum canis 47; type: functional; method in brief: as §1

## C[C@@H](NC(=O)c1ccc(C(F)(F)F)cc1)[C@](O)(Cn1cncn1)c1ccc(F)cc1F
Aspergillus flavus
  MIC: 20 µg/mL (≈ 45.4 µM)
Rattus norvegicus [1]
  Cure rate: 0%
Cryptococcus neoformans
  MFC: > 64 µg/mL
  MIC: < 0.031 µg/mL
Trichophyton rubrum
  MIC: 10 µg/mL (≈ 22.7 µM)
Candida albicans [2]
  MFC: > 64 µg/mL
  MIC: 0.125 µg/mL (≈ 0.284 µM)
Candida albicans [3]
  MFC: > 64 µg/mL
  MIC: < 0.031 µg/mL
Pichia kudriavzevii [4]
  MFC: 16 µg/mL (≈ 36.3 µM)
  MIC: 4 µg/mL (≈ 9.08 µM)
Mus musculus
  survival at 0.5 mg/kg: 95%
Mus sp. [5]
  survival at 0.5 mg/kg: 70%
Rattus norvegicus [6]
  Cure rate: 20%
Nannizzia gypsea
  MIC: 10 µg/mL (≈ 22.7 µM)
Candida parapsilosis [7]
  MFC: 0.125 µg/mL (≈ 0.284 µM)
  MIC: ≤ 0.031 µg/mL
Pichia kudriavzevii [8]
  MFC: 8 µg/mL (≈ 18.2 µM)
  MIC: 2 µg/mL (≈ 4.54 µM)
Rattus norvegicus [9]
  Cure rate: 100%
Kluyveromyces marxianus
  MIC: 40 µg/mL (≈ 90.8 µM)
Mus sp. [10]
  survival at 1 mg/kg: 100%
Candida albicans [11]
  MFC: > 64 µg/mL
  MIC: < 0.031 µg/mL
Candida tropicalis [12]
  MFC: > 64 µg/mL
  MIC: 1 µg/mL (≈ 2.27 µM)
Candida parapsilosis [13]
  MFC: 64 µg/mL (≈ 145 µM)
  MIC: 0.063 µg/mL (≈ 0.143 µM)
Candida tropicalis [14]
  MFC: 64 µg/mL (≈ 145 µM)
  MIC: 0.25 µg/mL (≈ 0.568 µM)
Candida albicans [15]
  MIC: 0.15 µg/mL (≈ 0.341 µM)
Trichophyton benhamiae
  MIC: 40 µg/mL (≈ 90.8 µM)
Candida albicans [16]
  MFC: > 64 µg/mL
  MIC: < 0.031 µg/mL
Candida parapsilosis [17]
  MFC: 4 µg/mL (≈ 9.08 µM)
  MIC: 0.063 µg/mL (≈ 0.143 µM)
Microsporum canis
  MIC: 20 µg/mL (≈ 45.4 µM)
